Experimental data as given in ChEMBL document CHEMBL1125014, “Synthesis and structure-activity relationships of new 9-N-alkyl derivatives of 9(S)-erythromycylamine” (1990).

Legend:
[1] = species on record: Rattus norvegicus; assay: Fluid concentration in serum tissue was determined in rats at 2 h; assay type: functional
Summary of the method: (§1)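 Rats dosed by gavage at 20 mg/kg; lung, liver, kidney, urine and serum sampled at 0.5, 1, 2, 4 and 6 h after dosing. Antibiotic measured by microbiological assay with Micrococcus luteus seeded in Antibiotic Medium 1. Zone sizes were read against the standard curve for the same compound. Each value is the average of three rats per time point.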

[2] = tested on: Rattus norvegicus; assay: Plasma concentration in rats was determined by subcutaneous administration, 20 mg/kg at 8 h; assay type: functional, organism-based; parameters: dose 20 mg/kg
Summary of the method: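 Peripheral plasma antibiotic levels in rats given 20 mg/kg orally or subcutaneously. Plasma was sampled at timed points after dosing. Levels were measured by microbiological agar assay with Micrococcus luteus seeded in Antibiotic Media 1, reading zone sizes, and were calculated from a standard curve for the appropriate compound. Each value is the average of three rats per time point, in μg/mL.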

[3] = species on record: Rattus norvegicus; assay: Fluid concentration in serum tissue was determined in rats at 4 h; assay type: functional; summary of the method: as §1
[4] = species on record: Rattus norvegicus; assay: Fluid concentration in liver tissue was determined in rats at 4 hr; assay type: functional; summary of the method: as §1
[5] = species on record: Rattus norvegicus; assay: Fluid concentration in serum was determined in rats at 2 hr; assay type: functional; summary of the method: as §1
[6] = tested on: Mus musculus; assay: ED50 value was measured by sc administration against streptococcus pyogenes infection in mice (in vivo, in experiment 3); assay type: functional
[7] = species on record: Rattus norvegicus; assay: Fluid concentration in kidney tissue was determined in rats at 4 hr; assay type: functional
Summary of the method: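 Rats were gavaged at 20 mg/kg and tissues sampled 0.5–6 h after dosing. Drug was assayed microbiologically with Micrococcus luteus seeded in Antibiotic Media 1. Zone sizes were read against each compound's own standard curve. Values are the mean of three rats per time point, in μg/g.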

[8] = species on record: Rattus norvegicus; assay: Fluid concentration in serum was determined in rats at 4 hr; assay type: functional; summary of the method: as §1
[9] = species on record: Rattus norvegicus

| Compound | Activity [1] | Plasma concentration [2] | Activity [3] | Activity [4] | Activity [5] | ED50 [6] | Activity [7] | Activity [8] | Plasma concentration [9] |
| --- | --- | --- | --- | --- | --- | --- | --- | --- | --- |
| CCCN[C@@H]1[C@H](C)[C@@H](O)[C@](C)(O)[C@@H](CC)OC(=O)[C@H](C)[C@@H](OC2CC(C)(OC)C(O)C(C)O2)[C@H](C)[C@@H](OC2OC(C)CC(N(C)C)C2O)[C@](C)(O)C[C@H]1C (some centres undefined) | 0.23 µg/mL | 0.24 µg/mL | 0.12 µg/mL | – | – | – | – | – | – |
| CC[C@H]1OC(=O)[C@H](C)[C@@H](O[C@H]2C[C@@](C)(OC)[C@@H](O)[C@H](C)O2)[C@H](C)[C@@H](O[C@@H]2O[C@H](C)C[C@H](N(C)C)[C@H]2O)[C@](C)(O)C[C@@H](C)C(=O)[C@H](C)[C@@H](O)[C@]1(C)O [ERYTHROMYCIN] | – | – | – | 0 µg/mL | 0 µg/mL | 2.8 mg/kg | 0 µg/mL | 0 µg/mL | 4.2 µg/mL |
